We go through 13 compounds from ChEMBL document CHEMBL1152714, “Design, synthesis and biological evaluation of a novel class of anticancer agents: anthracenylisoxazole lexitropsin conjugates” (Bioorg Med Chem, 2009).

A short description of series [1]: Antitumor activity against human NCI60 cells after 48 hrs by SRB assay. The series is classed as functional. To be noted: NCI60, 48 h. In short, it runs like this: (§1)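 Cells were exposed to the drug continuously for 48 h. Cell viability or growth was estimated with the sulforhodamine B protein assay.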
Series [2] concerns EKVX. As to the kind of experiment: Antitumor activity against human EKVX cells overexpressing c-myc after 48 hrs by SRB assay. Format: functional. The procedure, abridged: as §1
Series [3] deals with HCC 2998. As to the kind of experiment: Antitumor activity against human HCC2998 cells overexpressing c-myc after 48 hrs by SRB assay. The series is classed as functional. To be noted: HCC 2998, 48 h. In short, it runs like this:
as §1
For orientation: In SRB staining, fixed cells bind dye roughly in proportion to their protein.

The test system of series [4] is SF-295. Briefly: Antitumor activity against human SF295 cells overexpressing c-myc after 48 hrs by SRB assay. Format: functional. The conditions noted are these: SF-295, 48 h. The procedure, abridged:
as §1

Series [5] concerns Mus musculus. Briefly: Acute toxicity in ip dosed mouse. The conditions noted are these: in vivo. Format: organism-based. The procedure, abridged: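 Mice given three dose regimens (100, 200 and 400 mg/kg), with animals followed to day 14 and body weight recorded at day 14 for signs of acute toxicity.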
The test system of series [6] is DNA. Briefly: Binding affinity to calf thymus DNA at 10 uM by microarray fluorescence experiment. The series is classed as nucleic-acid assay. To be noted: Bos taurus. The procedure, abridged: (§2)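 DNA was prepared in TE buffer with 10 mM KCl at pH 7.0, to a final concentration of 400 […]. The oligonucleotide was hybridized with Cy3-AP3-dCTP. The ligand was 10 μM in aqueous 25% DMSO. Mixtures were incubated at 37°C for 5 min, then printed on slides. Excitation was at 310, 380, 410 and 485 nm, emission at 530 nm. Slides were read on a microarray scanner at 10 μm resolution.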

Series [7] is described as follows: Binding affinity to Hurley-oligonucleotide at 10 uM by microarray fluorescence experiment. In short, it runs like this: as §2
The species entered for series [8] is Homo sapiens. As to the kind of experiment: Binding affinity to human DNA at a drug-DNA ratio of 1:1 by fluorescence experiment. In short, it runs like this:
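Solution fluorescence was measured on histone-free human DNA mixed with the ligand at a 1:1 molar ratio. The shift in λmax was monitored.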

In series [9] the test system is Mus musculus. Briefly: Toxicity in mouse assessed as weight gain at 100 mg/kg, ip after 14 days. The series is classed as organism-based. More on the design: dose 100 mg/kg, route intraperitoneal. The conditions noted are these: in vivo, 336 h. The procedure, abridged: (§3)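 Acute toxicity was tested in mice at three dose regimens (100, 200 and 400 mg/kg). Body weight was assessed at day 14.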

Series [10] concerns Mus musculus. Briefly: Toxicity in mouse assessed as weight gain at 200 mg/kg, ip after 14 days. More on the design: dose 200 mg/kg, route intraperitoneal. The conditions noted are these: in vivo, 336 h. Format: organism-based. The procedure, abridged:
as §3

In series [11] the test system is Mus musculus. As to the kind of experiment: Toxicity in mouse assessed as weight gain at 400 mg/kg, ip after 14 days. The conditions noted are these: in vivo, 336 h. Format: organism-based. Details: dose 400 mg/kg, route intraperitoneal. The procedure, abridged: as §3
The target of series [12] is DNA polymerase I, thermostable (Thermus aquaticus) (UniProt P19821). Briefly: Inhibition of Taq polymerase.
DNA polymerase I, thermostable (Thermus aquaticus), sequence (P19821 whole entry): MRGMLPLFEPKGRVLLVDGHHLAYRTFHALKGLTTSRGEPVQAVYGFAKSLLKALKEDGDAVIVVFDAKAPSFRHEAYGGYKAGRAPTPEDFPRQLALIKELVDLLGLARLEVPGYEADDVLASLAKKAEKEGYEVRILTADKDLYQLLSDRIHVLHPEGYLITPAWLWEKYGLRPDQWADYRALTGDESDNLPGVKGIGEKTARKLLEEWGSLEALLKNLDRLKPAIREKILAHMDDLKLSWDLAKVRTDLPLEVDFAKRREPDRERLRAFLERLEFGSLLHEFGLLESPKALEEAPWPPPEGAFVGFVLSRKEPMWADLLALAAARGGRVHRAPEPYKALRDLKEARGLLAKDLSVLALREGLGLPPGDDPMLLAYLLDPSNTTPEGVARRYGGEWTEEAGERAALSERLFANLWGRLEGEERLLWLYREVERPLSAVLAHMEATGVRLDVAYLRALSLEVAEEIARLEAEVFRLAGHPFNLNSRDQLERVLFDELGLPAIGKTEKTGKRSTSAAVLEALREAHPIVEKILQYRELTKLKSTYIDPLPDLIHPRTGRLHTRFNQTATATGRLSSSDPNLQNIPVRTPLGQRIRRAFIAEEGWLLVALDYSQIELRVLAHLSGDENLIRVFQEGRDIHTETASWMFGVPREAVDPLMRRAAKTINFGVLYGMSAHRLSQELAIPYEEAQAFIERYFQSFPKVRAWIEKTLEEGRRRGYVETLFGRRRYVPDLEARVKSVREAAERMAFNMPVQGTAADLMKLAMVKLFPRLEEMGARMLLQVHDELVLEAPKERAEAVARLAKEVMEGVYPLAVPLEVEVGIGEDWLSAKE
The species named for series [13] is Homo sapiens. As to the kind of experiment: Stabilization of human telomeric G-quadruplex DNA assessed as inhibition of duplex formation at 5 uM by ESI-MS study. In short, it runs like this: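 Time-course ESI-MS was run on a mixture of 5 μM G-quadruplex DNA, 5 μM complementary C-DNA and 5 μM ligand. Ion intensities of single-stranded and duplex DNA were followed as the strands re-hybridized. TMPyP4 was the positive control and no ligand the negative control.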

The subject of series [14] is HOP-92. As to the kind of experiment: Antitumor activity against human HOP92 cells overexpressing c-myc after 48 hrs by SRB assay. Format: functional. To be noted: HOP-92, 48 h. In short, it runs like this: as §1
The target of series [15] is Telomerase reverse transcriptase (Homo sapiens) (UniProt O14746). Briefly: Inhibition of telomerase assessed as telomere elongation by TRAP assay. In short, it runs like this:
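Telomere elongation was assessed by a TRAP assay with gel electrophoresis read-out.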

Series [16] relates to SNB-75. As to the kind of experiment: Antitumor activity against human SNB75 cells overexpressing c-myc after 48 hrs by SRB assay. The series is classed as functional. To be noted: SNB-75, 48 h. In short, it runs like this: as §1
For series [17], the system named is HOP-62. As to the kind of experiment: Antitumor activity against human HOP62 cells overexpressing c-myc after 48 hrs by SRB assay. Format: functional. To be noted: HOP-62, 48 h. In short, it runs like this:
as §1

Series [18] has as its system SF-539. As to the kind of experiment: Antitumor activity against human SF539 cells overexpressing c-myc after 48 hrs by SRB assay. Format: functional. To be noted: SF-539, 48 h. The procedure, abridged: as §1
In series [19] the test system is NCI-H226. As to the kind of experiment: Antitumor activity against human NCI-H226 cells overexpressing c-myc after 48 hrs by SRB assay. The series is classed as functional. To be noted: NCI-H226, 48 h. The procedure, abridged: as §1

Activity calls are given as the source filed them. No cut-off for these calls is given here.

Telomerase reverse transcriptase (Homo sapiens), sequence (O14746 whole entry): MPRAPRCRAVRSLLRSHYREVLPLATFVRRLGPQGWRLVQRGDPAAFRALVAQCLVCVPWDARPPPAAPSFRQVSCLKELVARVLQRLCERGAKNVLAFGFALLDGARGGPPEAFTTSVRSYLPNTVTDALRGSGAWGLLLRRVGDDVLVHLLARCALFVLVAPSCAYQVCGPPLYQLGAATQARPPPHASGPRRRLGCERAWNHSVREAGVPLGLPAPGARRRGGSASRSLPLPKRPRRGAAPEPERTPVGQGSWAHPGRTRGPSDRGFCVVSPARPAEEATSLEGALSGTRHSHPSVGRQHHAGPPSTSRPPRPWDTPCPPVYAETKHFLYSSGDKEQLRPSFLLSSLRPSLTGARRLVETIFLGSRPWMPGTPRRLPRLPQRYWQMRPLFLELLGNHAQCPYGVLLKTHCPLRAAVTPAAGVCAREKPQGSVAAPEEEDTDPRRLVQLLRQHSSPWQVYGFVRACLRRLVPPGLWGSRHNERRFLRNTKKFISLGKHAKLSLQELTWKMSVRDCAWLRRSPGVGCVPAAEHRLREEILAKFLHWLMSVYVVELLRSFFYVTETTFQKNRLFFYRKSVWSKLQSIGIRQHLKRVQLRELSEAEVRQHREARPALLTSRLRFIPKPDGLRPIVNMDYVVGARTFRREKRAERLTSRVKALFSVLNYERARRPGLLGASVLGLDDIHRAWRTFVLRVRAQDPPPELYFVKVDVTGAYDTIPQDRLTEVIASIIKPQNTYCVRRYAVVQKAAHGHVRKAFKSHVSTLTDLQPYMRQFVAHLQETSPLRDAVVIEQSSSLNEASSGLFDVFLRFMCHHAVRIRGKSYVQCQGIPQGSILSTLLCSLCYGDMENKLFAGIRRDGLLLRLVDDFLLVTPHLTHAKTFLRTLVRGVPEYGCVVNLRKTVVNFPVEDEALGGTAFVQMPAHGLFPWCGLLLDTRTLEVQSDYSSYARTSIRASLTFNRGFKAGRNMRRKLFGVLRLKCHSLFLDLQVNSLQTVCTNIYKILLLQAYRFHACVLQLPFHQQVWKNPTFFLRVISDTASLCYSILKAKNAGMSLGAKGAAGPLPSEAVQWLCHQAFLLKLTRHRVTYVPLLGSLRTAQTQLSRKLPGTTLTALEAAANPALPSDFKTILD

As to `Cc1onc(-c2c3ccccc3nc3ccccc23)c1C(=O)Nc1cc(C(=O)Nc2cc(C(=O)NCCCN(C)C)n(C)c2)n(C)c1`, the GI50 in series [1] (read-out: GI50) is 20.9 µM; in series [1] (read-out: pGI50 (converted)), 20.9 µM; in series [2], 0.661 µM; in series [3], 0.776 µM; in series [4] it was 0.0302 µM.
Take `Cc1onc(-c2c3ccccc3cc3ccccc23)c1C(=O)Nc1cc(C(=O)Nc2cc(C(=O)NCCCN(C)C)n(C)c2)n(C)c1`: the GI50 in [1] (read-out: GI50) was 10.5 µM; in [1] (read-out: pGI50 (converted)), 12.3 µM. In addition, the Activity result in series [5] was “Non-toxic”; in [9], “Toxic”; in series [10], “Toxic”; in series [11], “Toxic”. Moreover, the outcome in [6], in [7] and in [8] was Active.
In the case of `Cc1onc(-c2c3ccccc3c(Cl)c3ccccc23)c1C(=O)Nc1cc(C(=O)NCCCN(C)C)n(C)c1`, in [12], the outcome was inactive. The outcome in [13] and in series [15] was Active. Also, the figures for the GI50 in [1] (read-out: GI50), in series [1] (read-out: pGI50 (converted)) and in [14] were 1.78 µM, 1.91 µM and 0.0933 µM, respectively.
Turning to `Cc1onc(-c2c3ccccc3c(Br)c3ccccc23)c1C(=O)Nc1cc(C(=O)NCCCN(C)C)n(C)c1`, the GI50 in series [1] (read-out: GI50) is 8.71 µM; in series [1] (read-out: pGI50 (converted)), 8.71 µM; in series [16], 0.158 µM.
Take `Cc1onc(-c2c3ccccc3cc3ccccc23)c1C(=O)Nc1cc(C(=O)N(CCCN(C)C)CCCN(C)C)n(C)c1`: the GI50 in series [1] (read-out: GI50) and in [1] (read-out: pGI50 (converted)) was 3.89 µM each time.
On to `Cc1onc(-c2c3ccccc3c(-c3ccccc3)c3ccccc23)c1C(=O)Nc1cc(C(=O)NCCCN(C)C)n(C)c1`, for which, in series [13], the outcome was Active. For the same compound, the GI50 in series [1] (read-out: GI50) is 0.95 µM; in series [1] (read-out: pGI50 (converted)) it was 1.95 µM; in series [17], 0.0105 µM; in series [14], 0.0631 µM; in series [18] it was less than 0.01 µM.
As for `Cc1onc(-c2c3ccccc3cc3ccccc23)c1C(=O)Nc1cc(C(=O)Nc2cc(C(=O)N(CCCN(C)C)CCCN(C)C)n(C)c2)n(C)c1`, the GI50 in series [1] (read-out: GI50) and in series [1] (read-out: pGI50 (converted)) was 15.5 µM throughout.
Turning to `CCOC(=O)c1c(-c2c3ccccc3nc3ccccc23)noc1C`, the GI50 in [1] (read-out: GI50) and in series [1] (read-out: pGI50 (converted)) was 20.4 µM in each case.
Take `Cc1onc(-c2c3ccccc3cc3ccccc23)c1C(=O)Nc1cc(C(=O)NCCCN(C)C)n(C)c1`: the GI50 in [1] (read-out: GI50) was 7.94 µM; in series [1] (read-out: pGI50 (converted)), 7.94 µM; in series [17] it was 0.407 µM.
Consider `Cc1onc(-c2c3ccccc3cc3ccccc23)c1C(=O)N(CCCN(C)C)CCCN(C)C`, for which the GI50 was 4.57 µM in series [1] (read-out: GI50) and 4.9 µM in series [1] (read-out: pGI50 (converted)).
Turning to `C[n+]1ccc(-c2c3nc(c(-c4cc[n+](C)cc4)c4ccc([nH]4)c(-c4cc[n+](C)cc4)c4ccc([nH]4)c(-c4cc[n+](C)cc4)c4nc2C=C4)C=C3)cc1`, the result in series [13] was Active.
In the case of `Cc1onc(-c2c3ccccc3cc3ccccc23)c1C(=O)NCCCN(C)C`, the figures for the GI50 in series [1] (read-out: GI50), in series [1] (read-out: pGI50 (converted)) and in series [19] were 32.4 µM, 32.4 µM and less than 0.01 µM, respectively.
As to `CN(C)CCCNC(=O)c1cc(NC(=O)c2cc(NC(=O)c3onc(-c4c5ccccc5cc5ccccc45)c3C(=O)Nc3cc(C(=O)Nc4cc(C(=O)NCCCN(C)C)n(C)c4)n(C)c3)cn2C)cn1C`, the GI50 in series [1] (read-out: GI50) and in series [1] (read-out: pGI50 (converted)) was 20.4 µM throughout.
